Measurements from ChEMBL document CHEMBL4270578, “Synthesis and cytotoxic studies of novel 5-phenylisatin derivatives and their anti-migration and anti-angiogenic evaluation” (Eur J Med Chem, 2018).

Key:
K562 = assay: Antiproliferative activity against human K562 cells after 48 hrs by MTT assay; format: functional, cell-based; details: K562, 48 h
Method in brief: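 MTT assay on K562 cells (RPMI-1640, 10% FBS) plated at 5 × 10^4 cells/ml for 2 h, then exposed to 10–100,000 nM compound for 48 h. MTT (5 mg/mL stock) added for 4 h before absorbance read. Viability normalized to DMSO controls (100%); IC50 from nonlinear regression, three independent assays.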

HepG2 = assay: Antiproliferative activity against human HepG2 cells after 48 hrs by MTT assay; format: functional, cell-based; details: HepG2, 48 h

| Structure (SMILES) | IC50 (K562) [nM] | IC50 (HepG2) [nM] |
| --- | --- | --- |
| COc1ccc(CN2C(=O)C(O)c3cc(-c4ccc(OC)cc4)ccc32)cc1 (stereo not drawn) | 140 | 700 |
| COc1ccc(CN2C(=O)C(=O)c3cc(-c4cccc(OC)c4)ccc32)cc1 | 100 | 1890 |
| COc1ccc(-c2ccc3c(c2)C(=O)C(=O)N3Cc2ccccc2Cl)cc1 | 380 | 600 |
| COc1ccc(-c2ccc3c(c2)C(=O)C(=O)N3Cc2ccc3ccccc3c2)cc1 |  | 380 |
| COc1ccc(-c2ccc3c(c2)C(=O)C(=O)N3Cc2ccc(C#N)cc2)cc1 | 380 | 1000 |
| COc1ccc(CN2C(=O)C(=O)c3cc(-c4ccc(F)c(Cl)c4)ccc32)cc1 | 380 | > 10000 |
| COc1ccc(-c2ccc3c(c2)C(=O)C(=O)N3Cc2ccc(F)cc2)cc1 | 560 | 1120 |
| Cc1ccc(-c2ccc3c(c2)C(=O)C(=O)N3)cc1 | > 10000 | 6000 |
| COc1ccc(CN2C(=O)/C(=C\c3ccc(C(C)C)cc3)c3cc(-c4ccc(OC)cc4)ccc32)cc1 | > 10000 | > 10000 |
| CC[C@@]1(O)C(=O)OCc2c1cc1n(c2=O)Cc2cc3ccccc3nc2-1 [CAMPTOTHECIN] | 70 | 370 |
| COc1ccc(CN2C(=O)C(=O)c3cc(-c4ccc(C(F)(F)F)cc4)ccc32)cc1 | 350 | 820 |
| COc1ccc(CN2C(=O)C(=O)c3cc(-c4ccsc4)ccc32)cc1 | 80 | 3670 |
| COc1ccc(CN2C(=O)C(=O)c3cc(-c4ccc5ccccc5c4)ccc32)cc1 | 340 | > 10000 |
| COc1ccc(CN2C(=O)C(=O)c3cc(-c4ccc(C#N)cc4)ccc32)cc1 | 260 | 890 |
| COc1ccc(-c2ccc3c(c2)C(=O)C(=O)N3CCOc2ccccc2)cc1 | 400 | 700 |
| COc1ccc(-c2ccc3c(c2)C(=O)C(=O)N3)cc1 | 6920 | 960 |
| COc1ccc(CN2C(=O)C(=O)c3cc(-c4ccccc4OC)ccc32)cc1 | 370 | > 10000 |
| COC(=O)/C=C1\C(=O)N(Cc2ccc(OC)cc2)c2ccc(-c3ccc(OC)cc3)cc21 | 1900 | 4730 |
| O=C1Nc2ccc(Cl)cc2C1=O | > 10000 | > 10000 |
| COc1ccc(CN2C(=O)C(=O)c3cc(-c4ccc(F)cc4)ccc32)cc1 | 240 | 3150 |
| O=C1Nc2ccc(Br)cc2C1=O | > 10000 | > 10000 |
| COc1ccc(CN2C(=O)C(=O)c3cc(-c4ccc(C)cc4)ccc32)cc1 | 400 | > 10000 |
| COc1ccc(CN2C(=O)C(=O)c3cc(-c4ccc(C(C)(C)C)cc4)ccc32)cc1 | 2250 | 4580 |
| COc1ccc(CN2C(=O)C(=O)c3cc(-c4ccncc4)ccc32)cc1 | 40 | > 10000 |
| COc1ccc(-c2ccc3c(c2)C(=O)C(=O)N3Cc2ccc(Br)cc2)cc1 | 100 | 700 |
| COc1ccc(CN2C(=O)C(=O)c3cc(-c4ccc(O)cc4)ccc32)cc1 | 60 | > 10000 |
| COc1ccc(CN2C(=O)C(=O)c3cc(-c4ccc(OC)c(OC)c4)ccc32)cc1 | 260 | > 10000 |
| COc1ccc(-c2ccc3c(c2)C(=O)C(=O)N3Cc2ccccc2OC)cc1 | 40 | 130 |

Now from value to compound:

| IC50 (K562) [nM] | IC50 (HepG2) [nM] | Structure (SMILES) |
| --- | --- | --- |
| 4980 | 6670 | COc1ccc(-c2ccc3c(c2)C(=O)C(=O)N3C)cc1 |
| > 10000 | > 10000 | COc1ccc(CN2C(=O)C3(OCCO3)c3cc(-c4ccc(OC)cc4)ccc32)cc1 |
| 60 | 410 | COc1ccc(CN2C(=O)C(=O)c3cc(-c4ccc(OC(F)(F)F)cc4)ccc32)cc1 |
| > 10000 | > 10000 | COc1ccc(CN2C(=O)/C(=N\O)c3cc(-c4ccc(OC)cc4)ccc32)cc1 |
| 7460 | > 10000 | COc1ccc(CN2C(=O)C(=O)c3ccc(-c4ccc(OC)cc4)cc32)cc1 |
| > 10000 | > 10000 | COc1ccc(CN2C(=O)/C(=C\c3ccccc3)c3cc(-c4ccc(OC)cc4)ccc32)cc1 |
| > 10000 | 5330 | O=C1Nc2ccc(-c3ccccc3)cc2C1=O |
| 270 | 330 | COc1ccc(-c2ccc3c(c2)C(=O)C(=O)N3Cc2ccc(C)cc2)cc1 |
| > 10000 | > 10000 | COc1ccc(CN2C(=O)C(C)(O)c3cc(-c4ccc(OC)cc4)ccc32)cc1 (stereo not drawn) |
| 350 | 250 | COc1ccc(-c2ccc3c(c2)C(=O)C(=O)N3Cc2ccc(Cl)cc2)cc1 |
| 270 | 380 | COc1ccc(-c2ccc3c(c2)C(=O)C(=O)N3Cc2ccc(C(F)(F)F)cc2)cc1 |
| > 10000 | > 10000 | COc1ccc(CN2C(=O)C(=O)c3c(-c4ccc(OC)cc4)cccc32)cc1 |
| > 10000 | > 10000 | O=C1Nc2ccc(F)cc2C1=O [5-FLUOROISATIN] |
| > 10000 | > 10000 | O=C1Nc2ccccc2C1=O [ISATIN] |
| 2200 | 4470 | CCN1C(=O)C(=O)c2cc(-c3ccc(OC)cc3)ccc21 |
| > 10000 | > 10000 | COc1ccc2c(c1)C(=O)C(=O)N2 [5-METHOXYISATIN] |
| > 10000 | > 10000 | COc1ccc(CN2C(=O)Cc3cc(-c4ccc(OC)cc4)ccc32)cc1 |
| > 10000 | > 10000 | CCCCc1ccc2c(c1)C(=O)C(=O)N2 |
|  | 700 | COc1ccc(-c2ccc3c(c2)C(=O)C(=O)N3Cc2cccc(OC)c2)cc1 |

| IC50 (K562) [nM] | IC50 (HepG2) [nM] | Structure (SMILES) |
| --- | --- | --- |
| 310 | > 10000 | COc1ccc(CN2C(=O)C(=O)c3cc(-c4ccc(OC(C)C)cc4)ccc32)cc1 |
| 60 | 1350 | COc1ccc(-c2ccc3c(c2)C(=O)C(=O)N3Cc2ccc(OC)c(OC)c2)cc1 |
| 150 | 1080 | COc1ccc(CN2C(=O)C(=O)c3cc(-c4ccccc4)ccc32)cc1 |
| 200 | 320 | COc1ccc(-c2ccc3c(c2)C(=O)C(=O)N3Cc2cccc(Cl)c2)cc1 |
| > 10000 | > 10000 | COc1ccc(CN2C(=O)C(F)(F)c3cc(-c4ccc(OC)cc4)ccc32)cc1 |
| 1240 | 3390 | CCOC(=O)/C=C1\C(=O)N(Cc2ccc(OC)cc2)c2ccc(-c3ccc(OC)cc3)cc21 |
| 570 | 1360 | COc1ccc(-c2ccc3c(c2)C(=O)C(=O)N3Cc2ccccc2)cc1 |
| 230 | 380 | COc1ccc(CN2C(=O)C(=O)c3cc(-c4ccc(Cl)cc4)ccc32)cc1 |
| 1900 | > 10000 | COc1ccc(CN2C(=O)/C(=C\c3ccc(C(F)(F)F)cc3)c3cc(-c4ccc(OC)cc4)ccc32)cc1 |
| 4430 | 8560 | COc1ccc(CN2C(=O)C(=O)c3cccc(-c4ccc(OC)cc4)c32)cc1 |
| > 10000 | > 10000 | Cc1ccc2c(c1)C(=O)C(=O)N2 |
| 30 | 440 | COc1ccc(-c2ccc3c(c2)C(=O)C(=O)N3Cc2ccc3c(c2)OCO3)cc1 |
| 430 | 990 | COc1ccc(-c2ccc3c(c2)C(=O)C(=O)N3Cc2ccc(Cl)c(Cl)c2)cc1 |
| 390 | 7090 | C=CCN1C(=O)C(=O)c2cc(-c3ccc(OC)cc3)ccc21 |
| 140 | 410 | COc1ccc(-c2ccc3c(c2)C(=O)C(=O)N3Cc2cc(C)cc(C)c2)cc1 |
| > 10000 | 5430 | O=C1Nc2ccc(-c3ccc(C(F)(F)F)cc3)cc2C1=O |
| > 10000 | > 10000 | COc1ccc(-c2ccc3c(c2)C(=O)C(=O)N3c2ccc(OC)cc2)cc1 |
| 510 | 1200 | COc1ccc(CN2C(=O)C(=O)c3cc(-c4cc(OC)cc(OC)c4)ccc32)cc1 |
